The source made the active and inactive calls. No cut-off for these calls is given here.
Legend:
[1] = Cytotoxicity against mouse splenocytes assessed as cell viability after 24 hrs by MTS assay; format: cell-based; conditions: splenocyte
Summary of the method: (§1)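 Spleen cells from non-infected mice, no stimulus added, cultured at 5 × 10⁶ cells/ml in AIM-V medium (1.25 × 10⁵ cells/well) with each compound for the stated time at 37 °C, 5% CO₂, humidified. MTS plus phenazine ethosulfate then added and incubated 3 h more. Absorbance read at 490 nm. Viability compared against vehicle control.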

Splenocyte [2] = assay: Immunosuppressive activity in influenza virus A/PR/8/34-H1N1 infected mouse splenocytes assessed as reduction of IL-2 level at 0.5 mg/ml after 48 hrs by ELISA; format: functional, cell-based
Summary of the method: (§2)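 Spleen cells from mice taken 7 days after influenza infection; RBCs lysed with ammonium chloride, washed in HBSS, 5 × 10⁶ cells/ml in AIM-V. Restimulated with virus, compounds at 0.5 mg/ml final, triplicate, 37 °C, 5% CO₂. Supernatants collected at 48 h for IL-2 and IFN-γ and at 96 h for IL-10. Sandwich ELISA, TMB readout, four-parameter standard-curve fit.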

[3] = Cytotoxicity against mouse splenocytes assessed as cell viability after 72 hrs by MTS assay; format: cell-based; conditions: splenocyte; summary of the method: as §1
Splenocyte [4] = assay: Immunosuppressive activity in influenza virus A/PR/8/34-H1N1 infected mouse splenocytes assessed as reduction of IFN-gamma level at 0.5 mg/ml after 48 hrs by ELISA; format: functional, cell-based; summary of the method: as §2
Splenocyte [5] = assay: Immunosuppressive activity in influenza virus A/PR/8/34-H1N1 infected mouse splenocytes assessed as reduction of IL-10 level at 0.5 mg/ml after 96 hrs by ELISA; format: functional, cell-based; summary of the method: as §2
[6] = Cytotoxicity against mouse splenocytes assessed as cell viability after 48 hrs by MTS assay; format: cell-based; conditions: splenocyte; summary of the method: as §1

SMILES | Activity [1] | Activity (Splenocyte [2]) | Activity [3] | Activity (Splenocyte [4]) | Activity (Splenocyte [5]) | Activity [6]
COc1cc2c(cc1OC)-c1cc3ccccc3n1CC2 | Toxic | Active | Toxic | Active | Active | Toxic
FC(F)(F)c1ccc2c(c1)cc1n2CCc2ccccc2-1 | Non-toxic | Active | Non-toxic | Active | Active | Non-toxic
COc1cc2cc3n(c2cc1OC)CCc1ccccc1-3 | Toxic | Active | Toxic | Active | Active | Toxic
c1ccc2c(c1)CCn1c-2cc2ccccc21 |  | Active |  | Active | Active | 
COc1cc2c(cc1OC)-c1cc3cc(C(F)(F)F)ccc3n1CC2 | Toxic | Active | Toxic | Active | Active | Toxic
COc1cc2c(cc1OC)-c1cc3ccc(C(F)(F)F)cc3n1CC2 | Toxic | Active | Non-toxic | Active | Active | Non-toxic
COc1cc2c(cc1OC)-c1cc3cc(OC)c(OC)cc3n1CC2 | Toxic | Active | Toxic | Active | Active | Toxic
COc1cc2c(cc1OC)-c1cc3cccc(OC)c3n1CC2 |  | Active |  | Active | Active | 
COc1cccc2cc3n(c12)CCc1ccccc1-3 | Toxic | Active | Toxic | Active | Active | Toxic
FC(F)(F)c1ccc2cc3n(c2c1)CCc1ccccc1-3 | Toxic | Active | Non-toxic | Active | Active | Non-toxic

From ChEMBL document CHEMBL1155216, “A direct synthesis of 5,6-dihydroindolo[2,1-a]isoquinolines that exhibit immunosuppressive activity” (Bioorg Med Chem Lett, 2009)
